Assay [1] deals with Aldo-keto reductase family 1 member B1 (Bos taurus) (UniProt P16116). Description: Inhibition of aldose reductase in partially purified bovine lens preparation at 10e-6 M. In outline:
(§1)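 Aldose reductase partially purified from bovine lens, with the final chromatographic step of the earlier preparation omitted. Assay run in duplicate with test compound at 1 × 10^-6 M or 1 × 10^-7 M. Reported as % inhibition of enzymatic activity.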

The test system of assay [2] is Rattus norvegicus. The assay can be described thus: In vivo inhibition of galactitol accumulation in the diaphragm of ratat a dose of 75 mg/kg/day. The class given is functional.
Assay [3] deals with Rattus norvegicus. The assay can be described thus: In vivo inhibition of galactitol accumulation in the sciatic nerves of rat at a dose of 25 mg/kg/day. The class given is functional. The settings on record: Sciatic nerve.
Assay [4] has as its system Rattus norvegicus. Description: […] inhibition of sorbitol accumulation in rat sciatic nerves at 10e-5 M concentration. The class given is functional, Sciatic nerve. The method in brief: (§2)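 Sciatic nerves were taken from male Sprague-Dawley rats (200–250 g) after CO2 euthanasia. Nerves were incubated 3 h at 37 °C under 95% air/5% CO2 in Hank's salts buffer, pH 7.4, with 50 mM glucose and (0–5)×10^-5 M compound, in triplicate. Nerve sorbitol was measured spectrofluorometrically in duplicate, and the read-out was % inhibition of sorbitol accumulation.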

Assay [5] has as its system Rattus norvegicus. Description: In vivo inhibition of sorbitol accumulation in rat sciatic nerves at 10e-6 M concentration. It counts as functional, Sciatic nerve. The method in brief: as §2
Assay [6] deals with Rattus norvegicus. Description: In vivo inhibition of galactitol accumulation in the diaphragm of rat. at a dose of 25 mg/kg/day; NS =not significant. It counts as functional, organism-based.
Assay [7] has as its system Rattus norvegicus. The assay can be described thus: In vivo inhibition of galactitol accumulation in the sciatic nerves of rat at a dose of 75 mg/kg/day. Conditions: Sciatic nerve. The class given is functional.
Assay [8] has as its target Aldo-keto reductase family 1 member B1 (Bos taurus) (UniProt P16116). Description: Inhibition of aldose reductase in partially purified bovine lens preparation at 10e-7 M concentration. The method in brief: as §1
Assay [9] concerns Rattus norvegicus. Description: In vivo inhibition of sorbitol accumulation in rat sciatic nerves at 5*10e-5 M concentration. The class given is functional, Sciatic nerve. Conditions: in the assay text read “In vitro” for “In vivo”. In outline: as §2
The target of assay [10] is Aldo-keto reductase family 1 member B1 (Bos taurus) (UniProt P16116). Description: […] inhibition of aldose reductase in partially purified bovine lens preparation at 10e-6 M concentration. The method in brief:
(§3)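 Enzyme partially purified from bovine lens by a published method, with the final chromatographic step omitted. Test compound was added at 1×10^-6 or 1×10^-7 M. Assays were run in duplicate, and the read-out was % inhibition of enzymatic activity.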

Assay [11] has the same target. The assay can be described thus: […] inhibition of aldose reductase in partially purified bovine lens preparation at 10e-7 M concentration. In outline: as §3
The test system of assay [12] is Rattus norvegicus. Description: In vivo inhibition of galactitol accumulation in the sciatic nerves of ratat a dose of 51 mg/kg/day; NS=not significant. It counts as functional, organism-based. Conditions: Sciatic nerve.
The test system of assay [13] is Rattus norvegicus. Description: In vivo inhibition of galactitol accumulation in the diaphragm of rat at a dose of 51 mg/kg/day. It counts as functional.

Activity calls are given as the source filed them. No cut-off for these calls is given here.

`COc1ccc2c(C(=O)N(C)CC(=O)O)cccc2c1C(F)(F)F`: the inhibition turned out to be 86% in assay [1] and 57% in [8]. The inhibition in vivo at 75 mg/kg/day in the assay with Rattus norvegicus [2] amounted to 27%; in the assay with Rattus norvegicus [7] it was 56%. In addition, in the assay on Rattus norvegicus [3], the inhibition in vivo at 25 mg/kg/day turned out to be 33%. Moreover, the figures for the Inhibition with Rattus norvegicus [4], in the assay on Rattus norvegicus [5] and in the assay with Rattus norvegicus [9] were 74%, 27% and 89%, respectively. Also, the inhibition entry in the assay with Rattus norvegicus [6] is “inactive”.
`COC(=O)N(CC(=O)O)C(=S)c1cccc2c(C(F)(F)F)c(OC)ccc12`: the inhibition in assay [10] is 88%; in assay [11] it was 29%. For the same compound, the inhibition entry in the assay with Rattus norvegicus [12] was “inactive”. Also, the Inhibition in the assay on Rattus norvegicus [4] amounted to 61%; in the assay on Rattus norvegicus [5] it was 36%. Besides, the inhibition in vivo at 51 mg/kg/day in the assay with Rattus norvegicus [13] is 80%.

Values taken from ChEMBL document CHEMBL1124370 (1989).
